# pIC50: −log10 of the molar value.
# Columns and labels:
# [1] = Integrated area under the plasma drug level-time curve was determined in portal circulation after intraduodenal dose of 10 mg/kg in monkey; format: ADME, organism-based; set-up: dose 10 mg/kg, route intraduodenal; details: simiiformes
# Method in brief: (§1)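 Anesthetized, salt-depleted cynomolgus monkeys dosed intraduodenally at 10 mg/kg in HCl salt/ethanol–hydroxypropyl methylcellulose vehicle (25% ethanol). Systemic and portal plasma drug levels measured by renin inhibition assay. AUC in ng h/mL. Bioavailability compared against an iv dose of 0.3 mg/kg or 1.0 mg/kg, the latter taken from earlier work. Mean ± SEM.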
# [2] = Integrated area under the plasma drug level-time curve was determined in systemic circulation after intraduodenal dose of 10 mg/kg in monkey; format: ADME, organism-based; set-up: dose 10 mg/kg, route intraduodenal; details: simiiformes; method in brief: as §1
# [3] = Bioavailability was determined after intraduodenal dose of 10 mg/kg in monkey (compared to 0.3 mg/kg intravenous dose); format: ADME, organism-based; details: simiiformes, in vivo, read-out: Bioavailabiility; method in brief: as §1
# [4] = Hypotension peak is percentage change from predose baseline pressure observed after intraduodenal dose of 10 mg/kg in monkey; format: ADME, organism-based; set-up: dose 10 mg/kg, route intraduodenal; details: simiiformes, in vivo, other
# Method in brief: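 Anesthetized, salt-depleted cynomolgus monkeys given 10 mg/kg intraduodenally. Mean arterial pressure followed for up to 5 h. Peak fall expressed as % change from predose baseline. Difference from baseline significant if P < 0.05. Mean ± SEM.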
# [5] = Peak concentration was determined in portal circulation after intraduodenal dose of 10 mg/kg in monkey; format: ADME, organism-based; set-up: dose 10 mg/kg, route intraduodenal; details: simiiformes, in vivo, read-out: Activity; method in brief: as §1
# [6] = Peak concentration was determined in systemic circulation after intraduodenal dose of 10 mg/kg in monkey; format: ADME, organism-based; set-up: dose 10 mg/kg, route intraduodenal; details: simiiformes, in vivo, read-out: Activity; method in brief: as §1
# [7] = Partition coefficient in the octanol/water phase at pH 7.4; format: physicochemical
# Method in brief: (§2)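 log P measured by octanol/water partition at pH 7.4.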
# Renin [8] = molecular target: T1, Renin (Homo sapiens, UniProt P00797); test: Inhibitory concentration against human plasma renin at pH 7.4; format: cell-free
# T1 sequence (P00797 whole entry): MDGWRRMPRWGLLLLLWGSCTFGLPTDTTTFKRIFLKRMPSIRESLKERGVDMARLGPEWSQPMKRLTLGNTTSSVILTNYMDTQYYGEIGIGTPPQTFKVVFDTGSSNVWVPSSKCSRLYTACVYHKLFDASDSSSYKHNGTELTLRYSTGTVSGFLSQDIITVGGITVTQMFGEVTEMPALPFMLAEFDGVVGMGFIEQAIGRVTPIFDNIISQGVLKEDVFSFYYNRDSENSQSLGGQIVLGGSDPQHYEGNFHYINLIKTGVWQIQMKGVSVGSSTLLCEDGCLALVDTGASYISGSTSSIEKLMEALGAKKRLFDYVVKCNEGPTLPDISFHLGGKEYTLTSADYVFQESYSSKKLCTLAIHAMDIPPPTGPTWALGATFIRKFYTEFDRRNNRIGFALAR
# [9] = Bioavailability in the portal circulation after 10 minutes was determined after intraduodenal dose of 10 mg/kg in rat by HPLC method; format: ADME, organism-based; details: plasma (portal circulation), read-out: Plasma level
# Method in brief: (§3)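 Screening model in anesthetized rats given 10 mg/kg intraduodenally. Formulation was ethanol stock with 110 mol % HCl, diluted with aqueous hydroxypropyl methylcellulose to 25% ethanol. Systemic and portal blood drawn at 10 and 30 min in the same animals. Drug level (ng/mL) measured by HPLC or renin inhibition assay. Mean ± SEM, n = 3 unless noted.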
# [10] = Bioavailability in the portal circulation after 30 minutes was determined after intraduodenal dose of 10 mg/kg in rat by HPLC method; format: ADME, organism-based; details: plasma (portal circulation), read-out: Plasma level; method in brief: as §3
# [11] = Bioavailability in the systemic circulation after 10 minutes was determined after intraduodenal dose of 10 mg/kg in rat by HPLC method; format: ADME, organism-based; details: plasma (systemic circulation), read-out: Plasma level; method in brief: as §3
# [12] = Bioavailability in the systemic circulation after 30 minutes was determined after intraduodenal dose of 10 mg/kg in rat by HPLC method; format: ADME, organism-based; details: plasma (systemic circulation), read-out: Plasma level; method in brief: as §3
# [13] = Partition coefficient in octanol/water phase at pH 7.4; format: physicochemical; method in brief: as §2
# [14] = Integrated area under the plasma drug level-time curve was determined in systemic circulation after intraduodenal dose of 10 mg/kg in ferret, determined by renin inhibition assay; format: ADME, organism-based, Mustela putorius furo; set-up: dose 10 mg/kg, route intraduodenal
# Method in brief: (§4)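 Intraduodenal 10 mg/kg to anesthetized rats or ferrets. Compound dissolved in ethanol with 110 mol % HCl, then diluted in aqueous hydroxypropyl methylcellulose to 25% ethanol (10 mg/mL). Plasma sampled id rat 15, 30, 60, 120 min; id ferret 5, 15, 30, 60, 120, 180 min. Drug measured by renin inhibition assay or HPLC. AUC in ng h/mL. Bioavailability is relative to iv 1.0 mg/kg (rat) or 0.3 mg/kg (ferret).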
# [15] = Integrated area under the plasma drug level-time curve was determined in systemic circulation after intraduodenal dose of 10 mg/kg in monkey determined by renin inhibition assay; format: ADME, organism-based; set-up: dose 10 mg/kg, route intraduodenal; details: simiiformes; method in brief: as §1
# [16] = Integrated area under the plasma drug level-time curve was determined in systemic circulation after intraduodenal dose of 10 mg/kg in rat, determined by renin inhibition assay; format: ADME, organism-based; set-up: dose 10 mg/kg, route intraduodenal; method in brief: as §4
# [17] = Bioavailability was determined after intraduodenal dose of 10 mg/kg in monkey (compared to 0.3 mg/kg intravenous dose), determined by renin inhibition assay; format: ADME, organism-based; details: simiiformes, in vivo, read-out: Bioavailabiility; method in brief: as §1
# [18] = Bioavailability was determined after intraduodenal dose of 10 mg/kg in rat, determined by renin inhibition assay; format: ADME, organism-based; details: in vivo, read-out: Bioavailabiility; method in brief: as §4
# [19] = Peak concentration was determined in systemic circulation after intraduodenal dose of 10 mg/kg in ferret, determined by renin inhibition assay; format: ADME, organism-based, Mustela putorius furo; set-up: dose 10 mg/kg, route intraduodenal; details: in vivo, read-out: Activity; method in brief: as §4
# [20] = Peak concentration was determined in systemic circulation after intraduodenal dose of 10 mg/kg in monkey, determined by renin inhibition assay; format: ADME, organism-based; set-up: dose 10 mg/kg, route intraduodenal; details: simiiformes, in vivo, read-out: Activity; method in brief: as §1
# [21] = Peak concentration was determined in systemic circulation after intraduodenal dose of 10 mg/kg in rat, determined by renin inhibition assay; format: ADME, organism-based; set-up: dose 10 mg/kg, route intraduodenal; details: in vivo, read-out: Activity; method in brief: as §4
# [22] = Bioavailability in the portal circulation after 30 minutes was determined after intraduodenal dose of 10 mg/kg in rat by renin inhibition assay; format: ADME, organism-based; details: plasma (portal circulation), read-out: Plasma level; method in brief: as §3
# [23] = Solubility at pH 7.4; format: physicochemical; details: buffer
# [24] = Bioavailability in the portal circulation after 10 minutes was determined after intraduodenal dose of 10 mg/kg in rat by renin inhibition assay; format: ADME, organism-based; details: plasma (portal circulation), read-out: Plasma level; method in brief: as §3
# [25] = Bioavailability in the systemic circulation after 10 minutes was determined after intraduodenal dose of 10 mg/kg in rat by renin inhibition assay; format: ADME, organism-based; details: plasma (systemic circulation), read-out: Plasma level; method in brief: as §3
# [26] = Bioavailability in the systemic circulation after 30 minutes was determined after intraduodenal dose of 10 mg/kg in rat by renin inhibition assay; format: ADME, organism-based; details: plasma (systemic circulation), read-out: Plasma level; method in brief: as §3
# Renin [27] = molecular target: T1, Renin; test: In vitro inhibitory concentration against human plasma renin at pH 7.4; format: cell-free
# Renin [28] = molecular target: T2, Renin (Rattus norvegicus, UniProt P08424); test: In vitro inhibitory concentration against rat plasma renin at pH 7.4; format: cell-free
# T2 sequence (P08424 whole entry): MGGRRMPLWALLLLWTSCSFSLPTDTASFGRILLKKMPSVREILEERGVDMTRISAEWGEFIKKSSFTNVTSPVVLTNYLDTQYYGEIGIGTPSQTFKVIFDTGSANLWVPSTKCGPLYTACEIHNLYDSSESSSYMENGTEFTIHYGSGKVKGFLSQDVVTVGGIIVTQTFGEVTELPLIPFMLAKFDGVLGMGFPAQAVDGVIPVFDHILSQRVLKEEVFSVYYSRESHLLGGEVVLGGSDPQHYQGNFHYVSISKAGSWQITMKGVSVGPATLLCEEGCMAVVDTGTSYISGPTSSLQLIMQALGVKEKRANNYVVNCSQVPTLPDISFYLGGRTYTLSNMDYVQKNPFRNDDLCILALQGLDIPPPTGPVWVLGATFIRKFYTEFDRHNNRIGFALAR
# [29] = Bioavailability was determined after intraduodenal dose of 10 mg/kg in ferret, determined by renin inhibition assay; format: ADME, organism-based, Mustela putorius furo; details: in vivo, read-out: Bioavailabiility; method in brief: as §4
# [30] = molecular target: Renin (Canis lupus familiaris); test: In vitro inhibitory concentration against dog plasma renin at pH 7.4
# [31] = In vitro inhibitory concentration against monkey plasma renin at pH 7.4
structure (smiles),measurement,setting,value
CC(C)C[C@H](O)[C@H](O)[C@H](CC1CCCCC1)NC(=O)[C@H](Cc1cscn1)NC(=O)[C@H](Cc1ccccc1)CS(=O)(=O)C1CCN(C)CC1,AUC,[1],0.53 µg·h/mL
same,AUC,[2],0.11 µg·h/mL
same,bioavailability,[3],1.8%
same,Change,[4],23%
same,Cmax,[5],0.55 µg/mL
same,Cmax,[6],0.072 µg/mL
same,logD,[7],3.61
same,pIC50,Renin [8],8.40
CC(C)C[C@H](O)[C@H](O)[C@H](CC1CCCCC1)NC(=O)[C@H](Cc1cscn1)NC(=O)[C@@H](CC(=O)N(C)CCCN(C)C)Cc1ccccc1,concentration at 10 min,[9],0.58 µg/mL
same,concentration at 0.5 h,[10],0.27 µg/mL
same,concentration at 10 min,[11],0.093 µg/mL
same,concentration at 0.5 h,[12],0.047 µg/mL
same,logD,[13],2.83
same,pIC50,Renin [8],8.09
CC(C)C[C@H](O)[C@H](O)[C@H](CC1CCCCC1)NC(=O)[C@H](Cc1cscn1)NC(=O)[C@@H](CC(=O)N(C)CCc1ccccn1)Cc1ccccc1,AUC,[1],3.4 µg·h/mL
same,AUC,[14],1.1 µg·h/mL
same,AUC,[15],0.26 µg·h/mL
same,AUC,[16],1.3 µg·h/mL
same,bioavailability,[17],3.1%
same,bioavailability,[18],27%
same,Change,[4],28%
same,Cmax,[5],1.2 µg/mL
same,Cmax,[19],0.51 µg/mL
same,Cmax,[20],0.07 µg/mL
same,Cmax,[21],0.98 µg/mL
same,concentration at 0.5 h,[22],0.56 µg/mL
same,solubility,[23],0.013 mg/mL
same,concentration at 10 min,[24],0.55 µg/mL
same,concentration at 10 min,[25],0.22 µg/mL
same,concentration at 0.5 h,[26],0.23 µg/mL
same,logD,[7],4.22
same,pIC50,Renin [27],8.59
same,pIC50,Renin [28],< 5.00
same,bioavailability,[29],68%
same,pIC50,[30],7.48
same,pIC50,[31],9.12
